ChEMBL document CHEMBL4152247, “Discovery of novel 2,4-diarylaminopyrimidine derivatives as potent and selective epidermal growth factor receptor (EGFR) inhibitors against L858R/T790M resistance mutation” (Eur J Med Chem, 2018)
Calls of active or inactive are those of the source. The calls are words filed in the database; no cut-off is given here.

Legend:
[1] = target: T1, Epidermal growth factor receptor (Homo sapiens, UniProt P00533); test: Inhibition of recombinant human GST-tagged wild type EGFR expressed in baculovirus expression system using poly (Glu, Tyr) 4:1 as substrate after 1 hr by ELISA
[2] = target: Epidermal growth factor receptor (Homo sapiens, UniProt P00533, L858R/T790M); test: Inhibition of recombinant human GST-tagged EGFR T790M/L858R double mutant expressed in baculovirus expression system using poly (Glu, Tyr) 4:1 as substrate after 1 hr by ELISA
NCI-H1975 [3] = test: Antiproliferative activity against EGFR T790M/L858R double mutant expressing human NCI-H1975 cells after 72 hrs by SRB assay; assay type: functional, cell-based; details: NCI-H1975, 72 h
How it was run: (§1)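 SRB assay: cells seeded at 5×10^3 per well for 24 h, then exposed to serial dilutions for 72 h. DMSO stocks were 10.0 mg/ml. Cells were fixed with 10% TCA at 4 °C for 1 h and stained 15 min with 4 mg/mL SRB in 1% acetic acid. Absorbance was read at 515 nm. Inhibition was taken as [1-(A515 treated/A515 control)]×100%. IC50 was obtained by the logit method, averaging at least three independent experiments.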

Homo sapiens [4] = organism: Homo sapiens; test: Selectivity index, ratio of IC50 for wild type EGFR expressing human A431 cells to IC50 for EGFR T790M/L858R double mutant expressing human NCI-H1975 cells
Homo sapiens [5] = organism: Homo sapiens; test: Selectivity ratio of IC50 for recombinant human GST-tagged wild type EGFR to IC50 for recombinant human GST-tagged EGFR T790M/L858R double mutant
A-431 = test: Antiproliferative activity against wild type EGFR expressing human A431 cells after 72 hrs by SRB assay; assay type: cell-based; details: A-431, 72 h; how it was run: as §1
NCI-H1975 [6] = test: Antitumor activity against EGFR T790M/L858R double mutant expressing human NCI-H1975 cells xenografted in BALB/c athymic nude mouse assessed as tumor growth inhibition at 10 mg/kg, po bid for 21 days; assay type: functional, organism-based
How it was run: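 5×10^6 NCI-H1975 cells injected subcutaneously into the right flank of athymic mice. At tumour volume 100-300 mm³, mice were randomised (n = 6 per group) to vehicle or drug. Drug given orally twice daily. Tumour size and body weight were measured on set days, with volume = length×width²/2. Results are group means with SEM.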

[7] = test system: Epidermal growth factor receptor (Homo sapiens), P00533 [L858R,T790M]; test: Inhibition of EGF-induced EGFR T790M/L858R double mutant phosphorylation in human NCI-H1975 cells preincubated for 2 hrs followed by EGF induction and measured after 10 mins by Western blot analysis; assay type: cell-based
How it was run: (§2)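 Cells were treated with or without compound for 2 h, then stimulated with 50 ng/ml EGF for 10 min. They were lysed in SDS lysis buffer for Western blot. Blots were probed for p-EGFR, EGFR, p-ERK, ERK, p-AKT and AKT, with tubulin as reference.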

Mus musculus [8] = test: In vivo inhibition of EGFR T790M/L858R double mutant phosphorylation in tumor of BALB/c athymic nude mouse xenografted with human NCI-H1975 cells assessed as decrease in Akt phosphorylation at 10 mg/kg, po bid for 21 days; assay type: functional, organism-based
How it was run: (§3)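 Western blot of NCI-H1975 xenograft tumors from mice given 10 mg/kg orally twice daily. Phospho-EGFR and phospho-Akt were quantified against the vehicle control group. Significance was set at p < 0.05.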

[9] = target: T1, Epidermal growth factor receptor; test: Inhibition of EGF-induced wild type EGFR phosphorylation in human A431 cells at 0.1 to 1000 nM preincubated for 2 hrs followed by EGF induction and measured after 10 mins by Western blot analysis; assay type: cell-based; details: 1 µM; how it was run: as §2
NCI-H1975 [10] = test: Antitumor activity against EGFR T790M/L858R double mutant expressing human NCI-H1975 cells xenografted in po dosed BALB/c athymic nude mouse assessed as tumor growth inhibition administered as bid for 21 days; assay type: functional, organism-based
Mus musculus [11] = test: In vivo inhibition of wild type EGFR phosphorylation in tumor of BALB/c athymic nude mouse xenografted with human A431 cells at 10 mg/kg, po bid for 21 days; details: 504 h
A431 (Homo sapiens) = test: Antitumor activity against wild type EGFR expressing human A431 cells xenografted in BALB/c athymic nude mouse assessed as tumor growth inhibition at 20 mg/kg, po bid for 21 days relative to vehicle-treated control; details: in vivo, 504 h
[12] = test system: Epidermal growth factor receptor (Homo sapiens), P00533 [L858R,T790M]; test: Inhibition of EGF-induced EGFR T790M/L858R double mutant in human NCI-H1975 cells assessed as decrease in AKT phosphorylation preincubated for 2 hrs followed by EGF induction and measured after 10 mins by Western blot analysis; assay type: cell-based; how it was run: as §2
[13] = test system: Epidermal growth factor receptor (Homo sapiens), P00533 [L858R,T790M]; test: Inhibition of EGF-induced EGFR T790M/L858R double mutant in human NCI-H1975 cells assessed as decrease in ERK phosphorylation preincubated for 2 hrs followed by EGF induction and measured after 10 mins by Western blot analysis; assay type: cell-based; how it was run: as §2
Mus musculus [14] = test: Toxicity in BALB/c athymic nude mouse xenografted with wild type EGFR expressing human A431 cells assessed as body weight loss at 10 to 20 mg/kg, po bid for 21 days; details: in vivo, 504 h
Mus musculus [15] = test: In vivo inhibition of EGFR T790M/L858R double mutant phosphorylation in tumor of BALB/c athymic nude mouse xenografted with human NCI-H1975 cells at 10 mg/kg, po bid for 21 days; assay type: functional, organism-based; how it was run: as §3
Mus musculus [16] = test: Toxicity in BALB/c athymic nude mouse xenografted with EGFR T790M/L858R double mutant expressing human NCI-H1975 cells assessed as body weight loss at 10 to 20 mg/kg, po bid for 21 days; assay type: organism-based; details: in vivo, 504 h
Mus musculus [17] = test: In vivo inhibition of wild type EGFR phosphorylation in tumor of BALB/c athymic nude mouse xenografted with human A431 cells assessed as decrease in Akt phosphorylation at 10 mg/kg, po bid for 21 days; details: 504 h

Epidermal growth factor receptor (Homo sapiens), P00533 [L858R,T790M], sequence (P00533 whole entry T790M/L858R, looked up): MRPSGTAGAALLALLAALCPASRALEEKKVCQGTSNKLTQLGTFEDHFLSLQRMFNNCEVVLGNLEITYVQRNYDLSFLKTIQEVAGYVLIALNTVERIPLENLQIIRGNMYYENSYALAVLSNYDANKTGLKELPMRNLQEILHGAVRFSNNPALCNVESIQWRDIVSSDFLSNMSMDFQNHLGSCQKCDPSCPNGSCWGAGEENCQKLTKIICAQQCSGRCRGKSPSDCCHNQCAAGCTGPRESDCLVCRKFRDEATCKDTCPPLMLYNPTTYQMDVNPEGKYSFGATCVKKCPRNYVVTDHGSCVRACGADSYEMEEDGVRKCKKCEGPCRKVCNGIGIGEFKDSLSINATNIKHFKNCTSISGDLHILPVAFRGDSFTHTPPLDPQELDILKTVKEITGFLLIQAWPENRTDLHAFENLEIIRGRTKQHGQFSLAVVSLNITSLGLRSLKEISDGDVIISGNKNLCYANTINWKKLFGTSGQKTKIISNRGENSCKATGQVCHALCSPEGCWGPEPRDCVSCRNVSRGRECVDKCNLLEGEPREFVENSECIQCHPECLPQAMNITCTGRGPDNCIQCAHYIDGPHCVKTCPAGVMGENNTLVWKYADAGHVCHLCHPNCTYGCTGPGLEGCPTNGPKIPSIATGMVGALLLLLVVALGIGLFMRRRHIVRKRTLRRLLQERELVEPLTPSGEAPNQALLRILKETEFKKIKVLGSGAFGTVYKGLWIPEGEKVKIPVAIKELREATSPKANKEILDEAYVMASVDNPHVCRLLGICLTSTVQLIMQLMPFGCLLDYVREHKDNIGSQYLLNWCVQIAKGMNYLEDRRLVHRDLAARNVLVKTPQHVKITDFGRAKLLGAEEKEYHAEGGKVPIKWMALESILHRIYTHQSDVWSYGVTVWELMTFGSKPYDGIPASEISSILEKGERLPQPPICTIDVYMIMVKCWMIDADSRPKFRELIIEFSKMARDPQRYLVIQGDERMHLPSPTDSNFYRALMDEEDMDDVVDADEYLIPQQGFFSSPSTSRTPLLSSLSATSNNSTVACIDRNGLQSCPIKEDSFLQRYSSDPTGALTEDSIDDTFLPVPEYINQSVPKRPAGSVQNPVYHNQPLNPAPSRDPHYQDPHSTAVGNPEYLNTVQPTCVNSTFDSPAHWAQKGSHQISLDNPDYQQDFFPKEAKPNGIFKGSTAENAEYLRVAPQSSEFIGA
T1 sequence (P00533 whole entry): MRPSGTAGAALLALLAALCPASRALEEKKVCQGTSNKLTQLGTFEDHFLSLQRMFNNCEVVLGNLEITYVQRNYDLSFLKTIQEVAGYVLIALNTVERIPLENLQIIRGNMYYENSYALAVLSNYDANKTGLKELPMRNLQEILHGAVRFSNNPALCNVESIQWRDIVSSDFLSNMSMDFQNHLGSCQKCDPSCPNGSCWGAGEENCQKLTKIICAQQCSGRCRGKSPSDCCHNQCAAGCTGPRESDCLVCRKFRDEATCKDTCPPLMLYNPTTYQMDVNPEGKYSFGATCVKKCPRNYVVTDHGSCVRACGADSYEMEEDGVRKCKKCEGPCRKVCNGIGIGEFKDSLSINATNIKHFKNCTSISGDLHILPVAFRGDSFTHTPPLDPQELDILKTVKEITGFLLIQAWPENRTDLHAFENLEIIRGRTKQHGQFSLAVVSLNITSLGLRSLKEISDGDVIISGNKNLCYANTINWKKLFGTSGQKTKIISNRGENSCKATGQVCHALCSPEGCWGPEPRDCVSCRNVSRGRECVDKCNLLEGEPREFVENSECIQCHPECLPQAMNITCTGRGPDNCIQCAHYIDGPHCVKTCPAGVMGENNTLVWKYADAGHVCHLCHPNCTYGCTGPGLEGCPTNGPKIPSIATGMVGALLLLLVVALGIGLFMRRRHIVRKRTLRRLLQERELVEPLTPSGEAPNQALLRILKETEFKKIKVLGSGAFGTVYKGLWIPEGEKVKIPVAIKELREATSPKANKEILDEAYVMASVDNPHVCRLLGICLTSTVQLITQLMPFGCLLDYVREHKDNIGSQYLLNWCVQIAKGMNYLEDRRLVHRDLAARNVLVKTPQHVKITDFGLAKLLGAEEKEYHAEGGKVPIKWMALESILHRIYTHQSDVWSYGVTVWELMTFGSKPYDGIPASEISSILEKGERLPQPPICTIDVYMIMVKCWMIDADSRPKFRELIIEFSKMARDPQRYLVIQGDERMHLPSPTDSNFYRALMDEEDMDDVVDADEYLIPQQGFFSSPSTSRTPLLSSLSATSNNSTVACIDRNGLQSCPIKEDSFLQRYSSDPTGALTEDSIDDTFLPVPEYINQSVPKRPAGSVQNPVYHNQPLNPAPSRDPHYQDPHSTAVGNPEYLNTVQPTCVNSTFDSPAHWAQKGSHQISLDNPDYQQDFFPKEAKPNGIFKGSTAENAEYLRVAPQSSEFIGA
Epidermal growth factor receptor (Homo sapiens, UniProt P00533, L858R/T790M), sequence (P00533 25-1210 T790M/L858R limits assumed): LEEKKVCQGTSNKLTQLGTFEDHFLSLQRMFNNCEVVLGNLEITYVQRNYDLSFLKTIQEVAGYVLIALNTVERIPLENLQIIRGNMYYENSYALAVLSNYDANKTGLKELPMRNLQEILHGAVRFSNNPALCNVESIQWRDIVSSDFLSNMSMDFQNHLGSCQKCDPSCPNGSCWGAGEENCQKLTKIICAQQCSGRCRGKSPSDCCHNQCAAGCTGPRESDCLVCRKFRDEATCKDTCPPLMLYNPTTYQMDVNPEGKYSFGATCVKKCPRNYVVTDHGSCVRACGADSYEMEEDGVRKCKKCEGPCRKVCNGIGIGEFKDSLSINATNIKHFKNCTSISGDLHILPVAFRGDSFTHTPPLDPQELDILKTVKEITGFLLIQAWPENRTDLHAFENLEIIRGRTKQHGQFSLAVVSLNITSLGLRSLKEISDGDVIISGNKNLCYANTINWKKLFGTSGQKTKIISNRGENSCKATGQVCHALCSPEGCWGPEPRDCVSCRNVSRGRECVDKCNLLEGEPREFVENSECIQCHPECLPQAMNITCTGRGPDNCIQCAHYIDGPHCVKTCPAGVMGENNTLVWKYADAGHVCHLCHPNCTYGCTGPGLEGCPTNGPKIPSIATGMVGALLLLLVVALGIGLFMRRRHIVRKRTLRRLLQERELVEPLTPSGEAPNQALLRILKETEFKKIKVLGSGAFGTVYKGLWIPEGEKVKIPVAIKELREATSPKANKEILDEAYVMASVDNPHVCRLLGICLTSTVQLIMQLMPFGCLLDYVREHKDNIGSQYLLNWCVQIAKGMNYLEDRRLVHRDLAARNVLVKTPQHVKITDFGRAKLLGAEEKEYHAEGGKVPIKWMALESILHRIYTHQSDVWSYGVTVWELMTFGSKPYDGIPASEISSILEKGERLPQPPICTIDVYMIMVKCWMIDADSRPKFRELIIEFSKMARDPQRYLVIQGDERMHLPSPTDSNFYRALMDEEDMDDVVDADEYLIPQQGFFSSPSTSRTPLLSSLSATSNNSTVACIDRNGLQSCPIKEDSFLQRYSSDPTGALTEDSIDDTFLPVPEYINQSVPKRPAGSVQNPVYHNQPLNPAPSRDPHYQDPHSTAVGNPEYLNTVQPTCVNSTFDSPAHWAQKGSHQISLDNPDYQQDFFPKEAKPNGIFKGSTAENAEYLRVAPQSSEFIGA

| SMILES | IC50 [1] [nM] | IC50 [2] [nM] | IC50 (NCI-H1975 [3]) [nM] | Ratio IC50 (Homo sapiens [4]) | Ratio IC50 (Homo sapiens [5]) | IC50 (A-431) [nM] | other results |
| --- | --- | --- | --- | --- | --- | --- | --- |
| C=CC(=O)Nc1cc(Nc2nccc(Nc3ccccc3-c3ccn(C)n3)n2)c(OC)cc1N1CCN(C)CC1 | > 1000 | > 1000 |  |  |  |  |  |
| C=CC(=O)Nc1cc(Nc2nccc(Nc3ccccc3-c3ccn(C)n3)n2)c(OC)cc1N1CCOCC1 | > 1000 | > 1000 |  |  |  |  |  |
| C=CC(=O)Nc1cc(Nc2nccc(Nc3ccccc3-n3cccn3)n2)c(OC)cc1N(C)CCN(C)C | 648 | 4.1 | 68 | 148 | 158 | 10100 |  |
| C=CC(=O)Nc1cc(Nc2nccc(-c3cn(C)c4ccccc34)n2)c(OC)cc1N(C)CCN(C)C [OSIMERTINIB] |  |  | […] |  |  | […] | TGI (NCI-H1975 [6]): Active |
| C=CC(=O)Nc1cc(Nc2nccc(Nc3ccccc3-n3nccn3)n2)c(OC)cc1N1CCN(C)CC1 | > 1000 | 175 |  |  |  |  |  |
| C=CC(=O)Nc1cc(Nc2nccc(Nc3ccccc3-c3ncn(C)n3)n2)c(OC)cc1N(C)CCN(C)C | 660 | 7.7 | 74 | 20 | 86 | 1500 |  |
| C=CC(=O)Nc1cc(Nc2nccc(Nc3ccccc3-n3nccn3)n2)c(OC)cc1N(C)CCN(C)C | 281 | 33.1 |  |  | 8 |  |  |
| C=CC(=O)Nc1cc(Nc2nccc(Nc3ccccc3-n3cccn3)n2)c(OC)cc1N1CCN(C)CC1 | > 1000 | 143 |  |  |  |  |  |
| C=CC(=O)Nc1cc(Nc2nccc(Nc3ccccc3-n3nccn3)n2)c(OC)cc1N1CCOCC1 | > 1000 | 838 |  |  |  |  |  |
| C=CC(=O)Nc1cc(Nc2nccc(Nc3ccccc3-c3ccn(C)n3)n2)c(OC)cc1N1CCC(N(C)C)CC1 | > 1000 | 38.5 |  |  |  |  |  |
| C=CC(=O)Nc1cc(Nc2nccc(Nc3ccccc3-c3ccn(C)n3)n2)c(OC)cc1N(C)CCN(C)C | 350 | 4.1 | 59 | 124 | 85 | 7370 | inhibition [7]: Dose-dependent effect; inhibition (Mus musculus [8]): Active; inhibition (INH) [9]: Not Active; TGI (NCI-H1975 [10]): Dose-dependent effect; inhibition (INH) (Mus musculus [11]): Not Active; TGI (A431 (Homo sapiens)): < 20%; inhibition [12]: Dose-dependent effect; inhibition [13]: Dose-dependent effect; Activity (Mus musculus [14]): Non-Toxic; inhibition (Mus musculus [15]): Active; Activity (Mus musculus [16]): Non-Toxic; inhibition (INH) (Mus musculus [17]): Not Active |
| C=CC(=O)Nc1cc(Nc2nccc(Nc3ccccc3-c3ccn(C)n3)n2)c(OC)cc1OCCN(C)C | 317 | 16.4 | 85 | 18 | 19 | 1580 |  |
| C=CC(=O)Nc1cc(Nc2nccc(Nc3ccccc3-n3cccn3)n2)c(OC)cc1N1CCOCC1 | > 1000 | > 1000 |  |  |  |  |  |
| C=CC(=O)Nc1cc(Nc2nccc(Nc3ccccc3-n3nccn3)n2)c(OC)cc1N1CCC(N(C)C)CC1 | > 1000 | 202 | 70 | 39 |  | 2760 |  |
